# Source: ChEMBL document CHEMBL5154945, “Discovery and Optimization of Pyrrolopyrimidine Derivatives as Selective Disruptors of the Perinucleolar Compartment, a Marker of Tumor Progression toward Metastasis” (J Med Chem, 2022)
# The source made the active and inactive calls. The calls are words filed in the database; no cut-off is given here.
# Experiments:
# [1] = Microsomal stability in CD1 mouse liver microsomes assessed as half life measured upto 60 mins in presence of NADPH by LC-MS analysis; conditions: CD1, mouse, liver microsomes
# Hs-578T = test: Anticancer activity against human Hs-578T cells assessed as cell growth inhibition; type: functional, cell-based; conditions: dose 1-100 µM, DDE = dose-dependent effect
# [2] = biological target: 5-hydroxytryptamine receptor 2B (Homo sapiens) (UniProt P41595); test: Binding affinity to 5-HT2B receptor (unknown origin) at 10000 nM by radioligand displacement assay relative to control
# SK-MEL-5 = test: Anticancer activity against human SK-MEL-5 cells assessed as cell growth inhibition; type: functional, cell-based; conditions: dose 1-100 µM, DDE = dose-dependent effect
# [3] = biological target: GABA-A receptor; anion channel (Homo sapiens) (UniProt P14867+P47870+P18507+P28472+P48169+Q99928+Q9UN88+P34903+O00591+O14764+Q8N1C3+P18505+P78334+P47869+P31644+Q16445); test: Binding affinity to GABAA receptor (unknown origin) at 10000 nM by radioligand displacement assay relative to control; type: protein-complex assay
# [4] = Clast in male C57BL/6 mouse at 50 mg/kg, ip at 48 hrs by LC-MS/MS analysis; conditions: in vivo
# [5] = biological target: D(2) dopamine receptor (Homo sapiens) (UniProt P14416); test: Binding affinity to D2 receptor (unknown origin) at 10000 nM by radioligand displacement assay relative to control
# PC-3M [6] = test: Antiproliferative activity against human PC-3M cells expressing PTB/GFP fusion protein assessed as cell growth inhibition at 0.1 to 10 uM and measured every four hrs for 130 hrs by IncuCyte zoom live cell analysis; type: functional, cell-based; conditions: dose 0.1-10 µM
# Method in brief: (§1)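 PC3M cells stably expressing GFP-PTB, grown in DMEM with 10% FBS and 1% penicillin/streptomycin, seeded at 1.25×10^4 cells/ml in 384-well plates and left overnight at 37 °C, 5% CO2. Compound added in DMEM to give 11 final concentrations from 10 nM to 20 μM. Brightfield images were taken every 4 h for about 130 h and scored as percent confluence.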
# SF-539 = test: Anticancer activity against human SF-539 cells assessed as cell growth inhibition; type: functional, cell-based; conditions: dose 1-100 µM, DDE = dose-dependent effect
# [7] = biological target: Beta-3 adrenergic receptor (Homo sapiens) (UniProt P13945); test: Binding affinity to beta3 receptor (unknown origin) at 10000 nM by radioligand displacement assay relative to control
# A498 = test: Anticancer activity against human A498 cells assessed as cell growth inhibition; type: functional, cell-based; conditions: dose 1-100 µM, DDE = dose-dependent effect
# NCI-H522 = test: Anticancer activity against human NCI-H522 cells assessed as cell growth inhibition; type: functional, cell-based; conditions: dose 1-100 µM, DDE = dose-dependent effect
# [8] = biological target: Alpha-2C adrenergic receptor (Homo sapiens, UniProt P18825); test: Binding affinity to alpha2C receptor (unknown origin) by radioligand displacement assay
# IGROV-1 = test: Anticancer activity against human IGROV-1 cells assessed as cell growth inhibition; type: functional, cell-based; conditions: dose 1-100 µM, DDE = dose-dependent effect
# PC-3M [9] = test: Antiproliferative activity against human PC-3M cells expressing PTB/GFP fusion protein assessed as reduction of nucleolar volume at 1 to 30 uM measured after 24 hrs by Nucleolar-id Green Detection based confocal microscopic analysis; type: functional, cell-based; conditions: dose 1-30 µM, DDE = dose-dependent effect
# Method in brief: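 PC-3M cells grown in RPMI 1640 with 10% FBS and penicillin/streptomycin, trypsinized at 70% confluence, and seeded at 2×10^5 cells/mL overnight at 37 °C, 5% CO₂. Medium replaced with compound or 1% DMSO for 24 h. Nucleoli stained with Nucleolar-ID Green and nuclei with Hoechst 33342, then imaged by confocal microscopy. Bright green objects in three images per condition normalized to nuclei count; vehicle set to 100.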
# [10] = biological target: 5-hydroxytryptamine receptor 7 (Homo sapiens) (UniProt P34969); test: Binding affinity to 5-HT7 receptor (unknown origin) at 10000 nM by radioligand displacement assay relative to control
# [11] = biological target: Muscarinic acetylcholine receptor M2 (Homo sapiens) (UniProt P08172); test: Binding affinity to M2 receptor (unknown origin) at 10000 nM by radioligand displacement assay relative to control
# [12] = biological target: Muscarinic acetylcholine receptor M1 (Homo sapiens) (UniProt P11229); test: Binding affinity to M1 receptor (unknown origin) at 10000 nM by radioligand displacement assay relative to control
# in vitro = conditions: human, PC-3M cells expressing PTB/GFP fusion protein
# [13] = AUC (0 to 48 hrs) in female BALB/c mouse at 5 mg/kg, ip at 48 hrs by LC-MS/MS analysis; type: ADME, organism-based; design: time 48 hrs, dose 5 mg/kg, route ip; conditions: in vivo
# Method in brief: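 Fed female BALB/c mice, about 6–8 weeks old and 25–30 g, received a single IP dose. The vehicle was 5-10% NMP + 20% PEG400 + 70-75% (25% HP-β-CD in water), with the drug at 2.5/0.5 mg/mL. Blood was taken by retro-orbital puncture under isoflurane into K2EDTA tubes, 3 mice per time point, over 48 h. Plasma was prepared at 2000 g, 5 min, 4 °C, and measured by LC/MS/MS.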
# OVCAR-8 = test: Anticancer activity against human OVCAR-8 cells assessed as cell growth inhibition; type: functional, cell-based; conditions: dose 1-100 µM, DDE = dose-dependent effect
# SR = test: Anticancer activity against human SR cells assessed as cell growth inhibition; type: functional, cell-based; conditions: dose 1-100 µM, DDE = dose-dependent effect
# RPMI-8226 = test: Anticancer activity against human RPMI-8226 cells assessed as cell growth inhibition; type: functional, cell-based; conditions: dose 1-100 µM, DDE = dose-dependent effect
# [14] = biological target: 5-hydroxytryptamine receptor 1B (Homo sapiens) (UniProt P28222); test: Binding affinity to 5-HT1B receptor (unknown origin) at 10000 nM by radioligand displacement assay relative to control
# [15] = biological target: Beta-2 adrenergic receptor (Homo sapiens) (UniProt P07550); test: Binding affinity to beta2 receptor (unknown origin) at 10000 nM by radioligand displacement assay relative to control
# PC-3M [16] = test: Antiproliferative activity against human PC-3M cells expressing PTB/GFP fusion protein assessed as cell growth inhibition at < 100 nM and measured every four hrs for 130 hrs by IncuCyte zoom live cell analysis; type: functional, cell-based; conditions: DDE = dose-dependent effect; method in brief: as §1
# [17] = biological target: Beta-1 adrenergic receptor (Homo sapiens) (UniProt P08588); test: Binding affinity to beta1 receptor (unknown origin) at 10000 nM by radioligand displacement assay relative to control
# [18] = biological target: Sigma non-opioid intracellular receptor 1 (Homo sapiens) (UniProt Q99720); test: Binding affinity to sigma1 receptor (unknown origin) at 10000 nM by radioligand displacement assay relative to control
# [19] = biological target: 5-hydroxytryptamine receptor 5A (Homo sapiens) (UniProt P47898); test: Binding affinity to 5-HT5A receptor (unknown origin) at 10000 nM by radioligand displacement assay relative to control
# [20] = biological target: Sodium-dependent dopamine transporter (Homo sapiens, UniProt Q01959); test: Binding affinity to DAT receptor (unknown origin) by radioligand displacement assay
# [21] = biological target: Kappa-type opioid receptor (Homo sapiens) (UniProt P41145); test: Binding affinity to KOR receptor (unknown origin) at 10000 nM by radioligand displacement assay relative to control
# [22] = biological target: D(3) dopamine receptor (Homo sapiens) (UniProt P35462); test: Binding affinity to D3 receptor (unknown origin) at 10000 nM by radioligand displacement assay relative to control
# Beta-1 adrenergic receptor (Homo sapiens), sequence (P08588 whole entry, looked up): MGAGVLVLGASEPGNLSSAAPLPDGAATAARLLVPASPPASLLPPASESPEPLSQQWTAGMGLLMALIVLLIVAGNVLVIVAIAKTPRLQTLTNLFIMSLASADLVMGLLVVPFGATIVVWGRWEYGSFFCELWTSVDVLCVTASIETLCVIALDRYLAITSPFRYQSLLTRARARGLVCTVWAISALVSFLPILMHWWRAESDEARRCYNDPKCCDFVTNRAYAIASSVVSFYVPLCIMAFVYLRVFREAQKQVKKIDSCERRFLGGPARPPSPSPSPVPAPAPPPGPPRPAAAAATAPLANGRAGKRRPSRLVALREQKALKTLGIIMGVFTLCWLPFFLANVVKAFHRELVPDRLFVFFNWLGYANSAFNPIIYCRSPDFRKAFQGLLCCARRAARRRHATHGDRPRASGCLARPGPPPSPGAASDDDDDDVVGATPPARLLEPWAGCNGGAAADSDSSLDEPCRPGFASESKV
# Alpha-2C adrenergic receptor, sequence (P18825 whole entry): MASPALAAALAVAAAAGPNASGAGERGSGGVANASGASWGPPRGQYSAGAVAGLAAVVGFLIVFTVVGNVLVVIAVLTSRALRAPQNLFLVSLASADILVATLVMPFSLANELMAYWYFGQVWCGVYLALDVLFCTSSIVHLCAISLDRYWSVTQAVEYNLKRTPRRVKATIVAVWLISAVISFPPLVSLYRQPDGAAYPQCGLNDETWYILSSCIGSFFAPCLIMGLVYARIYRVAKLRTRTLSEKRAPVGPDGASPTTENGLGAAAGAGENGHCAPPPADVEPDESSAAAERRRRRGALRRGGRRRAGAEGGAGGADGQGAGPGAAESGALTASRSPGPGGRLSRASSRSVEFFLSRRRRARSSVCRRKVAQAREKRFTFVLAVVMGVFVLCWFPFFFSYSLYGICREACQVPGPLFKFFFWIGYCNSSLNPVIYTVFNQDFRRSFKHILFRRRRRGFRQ
# Sigma non-opioid intracellular receptor 1 (Homo sapiens), sequence (Q99720 whole entry): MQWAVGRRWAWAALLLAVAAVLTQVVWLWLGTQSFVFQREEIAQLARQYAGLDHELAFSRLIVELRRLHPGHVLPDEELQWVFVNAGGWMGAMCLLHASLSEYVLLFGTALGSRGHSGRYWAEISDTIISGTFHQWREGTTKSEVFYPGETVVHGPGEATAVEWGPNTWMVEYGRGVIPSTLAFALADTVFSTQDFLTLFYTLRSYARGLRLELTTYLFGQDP
# 5-hydroxytryptamine receptor 1B (Homo sapiens), sequence (P28222 whole entry): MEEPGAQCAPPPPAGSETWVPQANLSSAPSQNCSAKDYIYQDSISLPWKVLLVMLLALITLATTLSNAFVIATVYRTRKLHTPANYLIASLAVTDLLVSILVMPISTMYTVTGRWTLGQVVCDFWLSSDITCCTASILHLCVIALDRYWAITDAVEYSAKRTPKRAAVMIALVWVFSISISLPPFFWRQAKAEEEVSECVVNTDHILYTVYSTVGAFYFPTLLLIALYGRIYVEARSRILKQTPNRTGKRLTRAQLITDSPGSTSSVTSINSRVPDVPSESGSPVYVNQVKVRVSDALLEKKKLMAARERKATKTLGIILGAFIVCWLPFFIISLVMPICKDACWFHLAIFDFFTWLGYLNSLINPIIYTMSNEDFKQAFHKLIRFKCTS
# Sodium-dependent dopamine transporter, sequence (Q01959 whole entry): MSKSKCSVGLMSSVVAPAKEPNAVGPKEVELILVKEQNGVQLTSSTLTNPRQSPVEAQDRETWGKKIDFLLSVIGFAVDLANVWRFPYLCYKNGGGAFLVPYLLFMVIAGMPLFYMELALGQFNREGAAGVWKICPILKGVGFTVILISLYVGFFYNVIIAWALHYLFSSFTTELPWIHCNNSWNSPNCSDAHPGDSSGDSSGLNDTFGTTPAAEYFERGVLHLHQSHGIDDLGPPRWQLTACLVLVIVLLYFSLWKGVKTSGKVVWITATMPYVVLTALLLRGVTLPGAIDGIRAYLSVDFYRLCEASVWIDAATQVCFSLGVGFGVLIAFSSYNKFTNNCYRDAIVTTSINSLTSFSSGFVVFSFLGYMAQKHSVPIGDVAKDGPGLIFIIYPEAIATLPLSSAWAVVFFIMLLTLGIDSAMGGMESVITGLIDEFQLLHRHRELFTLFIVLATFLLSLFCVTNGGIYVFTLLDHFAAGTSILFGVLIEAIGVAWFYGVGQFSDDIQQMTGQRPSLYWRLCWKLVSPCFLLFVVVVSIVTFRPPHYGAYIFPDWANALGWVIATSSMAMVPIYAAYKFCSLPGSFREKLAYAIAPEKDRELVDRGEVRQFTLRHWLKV
# Beta-3 adrenergic receptor (Homo sapiens), sequence (P13945 whole entry, looked up): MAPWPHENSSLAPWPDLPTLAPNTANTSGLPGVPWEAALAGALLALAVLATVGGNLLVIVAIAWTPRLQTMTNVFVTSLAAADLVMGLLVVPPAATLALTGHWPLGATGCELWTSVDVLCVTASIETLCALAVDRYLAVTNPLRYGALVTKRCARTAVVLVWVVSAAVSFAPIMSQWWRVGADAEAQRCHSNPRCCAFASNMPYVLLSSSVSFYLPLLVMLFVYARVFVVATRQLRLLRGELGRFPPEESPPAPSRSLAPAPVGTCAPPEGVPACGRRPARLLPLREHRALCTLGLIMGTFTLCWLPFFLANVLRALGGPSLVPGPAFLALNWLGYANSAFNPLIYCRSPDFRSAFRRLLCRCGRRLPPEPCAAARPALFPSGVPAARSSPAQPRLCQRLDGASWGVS
# Kappa-type opioid receptor (Homo sapiens), sequence (P41145 whole entry): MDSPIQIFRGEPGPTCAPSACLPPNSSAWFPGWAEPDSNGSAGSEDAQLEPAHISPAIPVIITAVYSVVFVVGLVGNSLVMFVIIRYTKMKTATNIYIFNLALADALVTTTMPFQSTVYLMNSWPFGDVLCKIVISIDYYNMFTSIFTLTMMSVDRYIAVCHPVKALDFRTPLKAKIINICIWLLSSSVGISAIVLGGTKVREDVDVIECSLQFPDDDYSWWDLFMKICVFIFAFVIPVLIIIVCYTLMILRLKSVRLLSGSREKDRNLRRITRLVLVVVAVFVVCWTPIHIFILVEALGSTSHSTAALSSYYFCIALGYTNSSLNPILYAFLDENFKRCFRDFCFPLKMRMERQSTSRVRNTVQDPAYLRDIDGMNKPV
# 5-hydroxytryptamine receptor 2B (Homo sapiens), sequence (P41595 whole entry): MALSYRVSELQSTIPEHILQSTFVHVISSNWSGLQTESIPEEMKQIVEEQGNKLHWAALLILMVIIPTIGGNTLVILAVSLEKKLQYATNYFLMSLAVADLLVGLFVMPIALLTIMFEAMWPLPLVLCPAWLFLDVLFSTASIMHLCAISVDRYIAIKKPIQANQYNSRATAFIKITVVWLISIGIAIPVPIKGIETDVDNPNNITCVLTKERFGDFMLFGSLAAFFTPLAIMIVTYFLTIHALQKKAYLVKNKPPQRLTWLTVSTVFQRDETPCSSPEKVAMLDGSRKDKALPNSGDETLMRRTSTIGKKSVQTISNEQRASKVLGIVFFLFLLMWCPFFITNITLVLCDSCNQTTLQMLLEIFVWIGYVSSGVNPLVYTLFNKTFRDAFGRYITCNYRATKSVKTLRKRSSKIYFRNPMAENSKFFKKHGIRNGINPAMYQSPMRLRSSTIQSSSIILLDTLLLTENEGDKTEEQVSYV
# Muscarinic acetylcholine receptor M1 (Homo sapiens), sequence (P11229 whole entry, the tested form may be a part): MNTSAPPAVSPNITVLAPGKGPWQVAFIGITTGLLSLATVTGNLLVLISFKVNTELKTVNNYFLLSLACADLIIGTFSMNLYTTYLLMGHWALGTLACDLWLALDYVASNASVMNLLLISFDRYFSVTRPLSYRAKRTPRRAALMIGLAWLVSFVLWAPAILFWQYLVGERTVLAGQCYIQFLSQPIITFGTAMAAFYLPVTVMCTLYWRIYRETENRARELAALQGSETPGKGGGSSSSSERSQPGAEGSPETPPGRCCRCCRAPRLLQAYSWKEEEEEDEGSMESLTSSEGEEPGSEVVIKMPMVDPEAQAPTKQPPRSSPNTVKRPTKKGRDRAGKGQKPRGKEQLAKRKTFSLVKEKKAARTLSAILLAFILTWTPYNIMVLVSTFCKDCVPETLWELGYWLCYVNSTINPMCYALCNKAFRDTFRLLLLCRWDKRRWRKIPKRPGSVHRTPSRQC
# D(2) dopamine receptor (Homo sapiens), sequence (P14416 whole entry, the tested form may be a part): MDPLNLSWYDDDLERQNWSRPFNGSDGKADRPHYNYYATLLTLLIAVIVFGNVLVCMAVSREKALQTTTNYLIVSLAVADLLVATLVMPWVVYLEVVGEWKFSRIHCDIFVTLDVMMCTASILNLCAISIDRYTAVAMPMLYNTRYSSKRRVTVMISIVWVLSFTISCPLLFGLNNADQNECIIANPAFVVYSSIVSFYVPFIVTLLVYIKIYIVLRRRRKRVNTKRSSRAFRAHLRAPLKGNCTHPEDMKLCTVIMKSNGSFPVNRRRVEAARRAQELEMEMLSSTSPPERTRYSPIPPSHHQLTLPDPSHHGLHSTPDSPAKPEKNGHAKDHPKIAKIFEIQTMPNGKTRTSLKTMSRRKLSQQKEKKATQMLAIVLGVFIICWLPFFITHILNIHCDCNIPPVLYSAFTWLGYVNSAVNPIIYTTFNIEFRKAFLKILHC
# Beta-2 adrenergic receptor (Homo sapiens), sequence (P07550 whole entry, looked up, the tested form may be a part): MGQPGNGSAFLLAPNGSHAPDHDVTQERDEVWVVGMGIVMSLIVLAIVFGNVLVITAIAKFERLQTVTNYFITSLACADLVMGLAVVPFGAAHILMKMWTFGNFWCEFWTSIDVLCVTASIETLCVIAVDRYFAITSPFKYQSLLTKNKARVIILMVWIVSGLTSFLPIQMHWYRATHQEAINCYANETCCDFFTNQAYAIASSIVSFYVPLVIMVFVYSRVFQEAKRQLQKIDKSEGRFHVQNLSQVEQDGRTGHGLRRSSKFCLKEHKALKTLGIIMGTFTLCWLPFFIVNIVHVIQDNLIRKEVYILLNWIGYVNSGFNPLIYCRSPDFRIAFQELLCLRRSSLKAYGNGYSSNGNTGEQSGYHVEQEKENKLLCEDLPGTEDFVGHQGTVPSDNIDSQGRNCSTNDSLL
smiles,measurement,setting,value
N=c1c2c(-c3ccccc3)c(-c3ccccc3)n(Cc3ccccc3)c2ncn1[C@H]1CC[C@H](O)CC1 [ML-246],half-life at 1 h,[1],2 h
same,Activity,Hs-578T,Dde
same,Activity,[2],< 50%
same,Activity,SK-MEL-5,Dde
same,Activity,[3],< 50%
same,concentration at 48 h,[4],1320 nM
same,Activity,[5],< 50%
same,Activity,PC-3M [6],Active
same,Activity,SF-539,Dde
same,Activity,[7],< 50%
same,Activity,A498,Dde
same,Activity,NCI-H522,Dde
same,Ki,[8],1210 nM
same,Activity,IGROV-1,Dde
same,Activity,PC-3M [9],Dde
same,Activity,[10],< 50%
same,Activity,[11],< 50%
same,Activity,[12],< 50%
same,selectivity ratio,in vitro,38.3
same,AUC,[13],6.08 µM·h
same,Activity,OVCAR-8,Dde
same,Activity,SR,Dde
same,Activity,RPMI-8226,Dde
same,Activity,[14],< 50%
same,Activity,[15],< 50%
same,Activity,PC-3M [16],Dde
same,Activity,[17],< 50%
same,Activity,[18],< 50%
same,Activity,[19],< 50%
same,Ki,[20],3410 nM
same,Activity,[21],< 50%
same,Activity,[22],< 50%
